{
  "source": "ChEMBL document CHEMBL2331121",
  "about": "“Design, synthesis, and pharmacological characterization of N- and O-substituted 5,6,7,8-tetrahydro-4H-isoxazolo[4,5-d]azepin-3-ol analogues: novel 5-HT(2A)/5-HT(2C) receptor agonists with pro-cognitive properties” (J Med Chem, 2013)",
  "key": {"Mus musculus [1]": {"system": "Mus musculus", "assay": "Procognitive effect in C57Bl/6J mouse assessed as number of familiar arm entry at 0.43 mg/kg, po administered 30 mins prior to acquisition trial measured after 24 hrs in presence of SB242084", "type": "functional", "how_it_was_run": "(§1)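 Male C57Bl/6J mice aged 8 weeks, two-trial place recognition Y-maze. 3 min acquisition with two arms open; 24 h ITI; 3 min retention with all three arms open. Drug given po 30 min before acquisition, vehicle 10% HP-βCD. SB242084 2.1 mg/kg co-administered where stated; doses as free base. Readouts are % distance, arm entries and time in each arm. Familiar arms pooled; one-way ANOVA.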"}, "[2]": {"biological_target": "T1, 5-hydroxytryptamine receptor 2C (Homo sapiens) (UniProt P28335)", "T1 sequence (whole entry)": "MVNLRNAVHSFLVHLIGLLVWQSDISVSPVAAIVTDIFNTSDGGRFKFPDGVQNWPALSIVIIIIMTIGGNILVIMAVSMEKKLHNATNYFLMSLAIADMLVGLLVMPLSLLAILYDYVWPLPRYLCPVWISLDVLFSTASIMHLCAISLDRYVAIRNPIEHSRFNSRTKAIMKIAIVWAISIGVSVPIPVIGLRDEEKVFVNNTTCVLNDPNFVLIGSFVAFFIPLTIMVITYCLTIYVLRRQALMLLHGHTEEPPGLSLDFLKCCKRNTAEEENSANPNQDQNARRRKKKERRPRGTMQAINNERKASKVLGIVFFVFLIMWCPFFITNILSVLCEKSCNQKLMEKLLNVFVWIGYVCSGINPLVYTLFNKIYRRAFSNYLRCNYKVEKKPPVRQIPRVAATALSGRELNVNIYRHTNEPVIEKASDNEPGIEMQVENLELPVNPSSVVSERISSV", "assay": "Ratio of EC50 for human 5HT2C receptor by calcium fiux-based fluorescence assay to […] accumulation-based TR-FRET assay", "type": "functional"}, "[3]": {"biological_target": "T2, 5-hydroxytryptamine receptor 2C (Rattus norvegicus) (UniProt P08909)", "T2 sequence (whole entry)": "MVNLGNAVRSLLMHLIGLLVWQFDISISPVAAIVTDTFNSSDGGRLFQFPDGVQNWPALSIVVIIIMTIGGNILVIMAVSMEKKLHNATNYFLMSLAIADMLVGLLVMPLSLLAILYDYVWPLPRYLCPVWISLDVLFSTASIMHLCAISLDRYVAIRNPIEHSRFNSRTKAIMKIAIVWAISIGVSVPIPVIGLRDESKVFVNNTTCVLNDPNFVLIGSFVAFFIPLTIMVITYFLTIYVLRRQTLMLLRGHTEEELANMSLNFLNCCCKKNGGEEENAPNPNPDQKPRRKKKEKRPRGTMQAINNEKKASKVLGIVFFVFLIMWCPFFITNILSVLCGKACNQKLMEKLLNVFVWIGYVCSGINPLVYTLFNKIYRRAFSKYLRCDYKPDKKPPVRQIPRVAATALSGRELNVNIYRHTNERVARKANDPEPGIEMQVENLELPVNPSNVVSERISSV", "assay": "Displacement of [125I]-N-(p-I-Bn)-THAZ from 5HT2C receptor in rat midbrain membrane after 1 hr by scintillation counting analysis", "type": "cell membranes"}, "[4]": {"biological_target": "T1, 5-hydroxytryptamine receptor 2C (Homo sapiens)", "assay": "Agonist activity at human 5HT2C receptor expressed in HEK293 cells assessed as accumulation of IP1 incubated for 1 hr at 37 degC followed by 15 mins at RT by TR-FRET assay relative to 5HT", "type": "functional, cell-based", "how_it_was_run": "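Polyclonal HEK293 lines stably expressing human 5-HT2A (variant 1) or 5-HT2C (INI isoform), detached and suspended at 1 × 10⁷ cells/mL in HBSS with 20 mM HEPES, 1 mM CaCl₂, 1 mM MgCl₂, pH 7.4. Ligands in buffer with 40 mM LiCl. Incubated 1 h at 37 °C, then 15 min RT. IP1 read by HTRF 665/615 ratio. Triplicate, at least four times.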"}, "[5]": {"biological_target": "T3, 5-hydroxytryptamine receptor 2A (Homo sapiens, UniProt P28223)", "T3 sequence (P28223 whole entry)": "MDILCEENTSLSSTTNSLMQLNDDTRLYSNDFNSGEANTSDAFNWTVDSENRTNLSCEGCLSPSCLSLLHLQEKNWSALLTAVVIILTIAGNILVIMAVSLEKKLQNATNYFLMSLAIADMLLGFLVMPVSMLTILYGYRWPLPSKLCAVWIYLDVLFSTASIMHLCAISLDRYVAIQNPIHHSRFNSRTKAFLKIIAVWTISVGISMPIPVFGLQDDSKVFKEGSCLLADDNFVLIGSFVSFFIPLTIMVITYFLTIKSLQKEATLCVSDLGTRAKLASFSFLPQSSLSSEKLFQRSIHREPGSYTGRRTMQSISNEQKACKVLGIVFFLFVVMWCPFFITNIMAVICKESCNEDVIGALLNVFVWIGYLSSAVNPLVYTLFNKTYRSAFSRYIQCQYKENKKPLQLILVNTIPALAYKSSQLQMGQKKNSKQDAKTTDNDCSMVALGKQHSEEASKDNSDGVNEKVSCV", "assay": "Agonist activity at human 5HT2A receptor expressed in HEK293 cells assessed as induction of intracellular calcium release measured for 90 secs by fluorescence assay", "type": "functional, cell-based", "settings": "read-out: EC50"}, "[6]": {"biological_target": "T1, 5-hydroxytryptamine receptor 2C (Homo sapiens)", "assay": "Agonist activity at human 5HT2C receptor expressed in HEK293 cells assessed as induction of intracellular calcium release by fluorescence assay relative to 5HT", "type": "functional, cell-based", "how_it_was_run": "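Stable polyclonal 5-HT2A or 5-HT2C HEK293 cells seeded on poly-D-lysine plates (6 × 10⁴ cells/well). Next day loaded with Fluo-4/AM for 1 h at 37 °C in HBSS/20 mM HEPES/1 mM CaCl₂/1 mM MgCl₂/2.5 mM probenecid, pH 7.4. Fluorescence (485 ex/525 em) recorded before and up to 90 s after agonist. Response relative to 5-HT on the same plate. Duplicate, at least three times.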"}, "[7]": {"biological_target": "T2, 5-hydroxytryptamine receptor 2C (Rattus norvegicus)", "assay": "Displacement of [125I]-N-(p-I-Bn)-THAZ from 5HT2C receptor in rat cerebellum membrane after 1 hr by scintillation counting analysis", "type": "cell membranes"}, "Mus musculus [8]": {"system": "Mus musculus", "assay": "Procognitive effect in C57Bl/6J mouse assessed as number of familiar arm entry at 0.43 mg/kg, po administered 30 mins prior to acquisition trial measured after 24 hrs by Y-maze test", "type": "functional", "how_it_was_run": "as §1"}, "[9]": {"biological_target": "T3, 5-hydroxytryptamine receptor 2A", "assay": "Agonist activity at human 5HT2A receptor expressed in HEK293 cells assessed as accumulation of IP1 incubated for 1 hr at 37 degC followed by 15 mins at RT by TR-FRET assay", "type": "functional, cell-based"}, "[10]": {"biological_target": "T4, 5-hydroxytryptamine receptor 2C (Homo sapiens, UniProt P28335)", "T4 sequence (P28335 whole entry)": "T1 sequence (whole entry)", "assay": "Displacement of [3H]mesulergine from human 5HT2C receptor expressed in tsA201 cell membranes after 1 hr by scintillation counting analysis"}, "[11]": {"biological_target": "T2, 5-hydroxytryptamine receptor 2C (Rattus norvegicus)", "assay": "Displacement of [125I]-N-(p-I-Bn)-THAZ from 5HT2C in Sprague-Dawley rat hippocampal membrane at 100 uM after 40 mins by autoradiography", "type": "tissue-based", "settings": "Hippocampus"}, "Mus musculus [12]": {"system": "Mus musculus", "assay": "Procognitive effect in C57Bl/6J mouse assessed as distance traveled in the familiar arm at 0.43 mg/kg, po administered 30 mins prior to acquisition trial measured after 24 hrs by Y-maze test (Rvb =31.5 +/- 2.9%)", "type": "functional", "how_it_was_run": "as §1"}, "Mus musculus [13]": {"system": "Mus musculus", "assay": "Procognitive effect in C57Bl/6J mouse assessed as time spent in novel arm at 0.43 mg/kg, po administered 30 mins prior to acquisition trial measured after 24 hrs by Y-maze test", "type": "functional", "how_it_was_run": "as §1"}, "[14]": {"biological_target": "T5, 5-hydroxytryptamine receptor 2C (Rattus norvegicus, UniProt P08909)", "T5 sequence (P08909 whole entry)": "T2 sequence (whole entry)", "assay": "(§2) Displacement of [125I]-N-(p-I-Bn)-THAZ from 5HT2C receptor in rat cerebral cortex membrane after 1 hr by scintillation counting analysis", "type": "cell membranes"}, "[15]": {"biological_target": "T2, 5-hydroxytryptamine receptor 2C (Rattus norvegicus)", "assay": "as §2", "type": "cell membranes"}, "Mus musculus [16]": {"system": "Mus musculus", "assay": "Procognitive effect in C57Bl/6J mouse assessed as distance traveled in the familiar arm at 0.43 mg/kg, po administered 30 mins prior to acquisition trial measured after 24 hrs in presence of SB242084 (reference value: 31.5 +/- 2.9%)", "type": "functional", "how_it_was_run": "as §1"}, "Mus musculus [17]": {"system": "Mus musculus", "assay": "Procognitive effect in C57Bl/6J mouse assessed as time spent in novel arm at 0.43 mg/kg, po administered 30 mins prior to acquisition trial measured after 24 hrs in presence of SB242084", "type": "functional", "how_it_was_run": "as §1"}, "Mus musculus [18]": {"system": "Mus musculus", "assay": "Procognitive effect in C57Bl/6J mouse assessed as number of novel arm entry at 0.43 mg/kg, po administered 30 mins prior to acquisition trial measured after 24 hrs in presence of SB242084", "type": "functional", "how_it_was_run": "as §1"}},
  "note": "Active and inactive are the calls of the source. No cut-off for these calls is given here.",
  "data": [
    {"smiles": "O=c1c2c(on1Cc1ccccc1)CCNCC2", "values": [
      {"measurement": "Activity", "setting": "Mus musculus [1]", "value": 33.6, "unit": "%"},
      {"measurement": "Ratio EC50", "setting": "[2]", "value": 2},
      {"measurement": "Activity", "setting": "[3]", "value": "inactive"},
      {"measurement": "Emax", "setting": "[4]", "value": 92, "unit": "%"},
      {"measurement": "EC50", "setting": "[5]", "value": 550, "unit": "nM"},
      {"measurement": "Emax", "setting": "[6]", "value": 90, "unit": "%"},
      {"measurement": "Activity", "setting": "[7]", "value": "inactive"},
      {"measurement": "Activity", "setting": "Mus musculus [8]", "value": 30.8, "unit": "%"},
      {"measurement": "EC50", "setting": "[9]", "value": 2400, "unit": "nM"},
      {"measurement": "Ki", "setting": "[10]", "value": 2300, "unit": "nM"},
      {"measurement": "Activity", "setting": "[11]", "value": "inactive"},
      {"measurement": "Activity", "setting": "Mus musculus [12]", "value": 29.8, "unit": "%"},
      {"measurement": "Activity", "setting": "Mus musculus [13]", "value": 38.8, "unit": "%"},
      {"measurement": "Ki", "setting": "[14]", "value": 724, "unit": "nM"},
      {"measurement": "Activity", "setting": "[15]", "value": "Dose-dependent effect"},
      {"measurement": "Activity", "setting": "Mus musculus [16]", "value": 32.6, "unit": "%"},
      {"measurement": "Activity", "setting": "Mus musculus [17]", "value": 36.6, "unit": "%"},
      {"measurement": "Activity", "setting": "Mus musculus [18]", "value": 32.8, "unit": "%"}
    ]}
  ]
}
